Results: ChEMBL document CHEMBL1151198, “A new antimalarial quassinoid from Simaba orinocensis” (J Nat Prod, 2004)
≈ marks a conversion by molar mass, not a printed value. Calls of active or inactive are those of the source. The calls are words filed in the database; no cut-off is given here.

Columns and labels:
[1] = tested on: HeLa; assay: Inhibition of translation in human HeLa cells at 10 uM by 35S-methionine metabolic labeling study; format: functional, cell-based
[2] = tested on: HeLa; assay: Inhibition of translation in human HeLa cells at 2 uM by 35S-methionine metabolic labeling study; format: functional, cell-based
[3] = Inhibition of protein biosynthesis in mouse Krebs cells assessed as firefly luciferase activity at 10 uM after 1 hr by translation assay relative to control; format: functional
In short: (§1)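 In vitro Krebs cell translation system read by firefly and renilla luciferase. Compounds at 10 or 2 µM; anisomycin 10 µM as reference and 0.5% DMSO as vehicle control. Values are average luciferase activity relative to control.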

[4] = tested on: HeLa; assay: Inhibition of protein synthesis in human HeLa cells assessed as translation at 2 uM by [35S]methionine metabolic labeling study; format: functional; parameters: scale not given: the % may be the effect or the level left
[5] = Inhibition of protein biosynthesis in mouse Krebs cells assessed as firefly luciferase activity at 2 uM after 1 hr by translation assay relative to control; format: functional; in short: as §1
[6] = Inhibition of protein biosynthesis in mouse Krebs cells assessed as renilla luciferase activity at 10 uM after 1 hr by translation assay relative to control; format: functional; in short: as §1
[7] = tested on: Leishmania donovani; assay: Antileishmanial activity against Leishmania donovani promastigotes after 48 hrs by alamar blue assay; format: functional, organism-based
[8] = tested on: Plasmodium falciparum; assay: Antimalarial activity against chloroquine-resistant Plasmodium falciparum W2 by LDH assay; format: functional, organism-based
[9] = tested on: HeLa; assay: Inhibition of protein synthesis in human HeLa cells at 2 uM by [35S]methionine metabolic labeling study; format: functional
[10] = tested on: Vero; assay: Cytotoxicity against african green monkey kidney Vero cells; format: cell-based; details: Chlorocebus sabaeus
[11] = tested on: Plasmodium falciparum; assay: Antimalarial activity against chloroquine-sensitive Plasmodium falciparum D6 by LDH assay; format: functional, organism-based
[12] = Inhibition of protein biosynthesis in mouse Krebs cells assessed as renilla luciferase activity at 2 uM after 1 hr by translation assay relative to control; format: functional; in short: as §1
[13] = Selectivity index, ratio of IC50 for african green monkey (Cercopithecus aethiops) Vero cells to IC50 for chloroquine-resistant Plasmodium falciparum W2; format: toxicity, cell-based; details: read-out: Ratio IC50
[14] = Selectivity index, ratio of IC50 for african green monkey (Cercopithecus aethiops) Vero cells to IC50 for chloroquine-sensitive Plasmodium falciparum D6; format: toxicity, cell-based; details: read-out: Ratio IC50
[15] = tested on: HL-60; assay: Cytotoxicity against human HL60 cells by XTT assay; format: cell-based
In short: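 XTT proliferation read-out combined with the primary assay for inhibitors of LFA-1/ICAM-1-mediated cell aggregation. IC50 in µg/mL, mean ± SEM of three determinations.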

[16] = tested on: RAW264.7; assay: Cytotoxicity against mouse RAW264.7 cells after 2 days by MTT assay; format: cell-based; details: RAW264.7, 48 h
In short: (§2)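 MTT viability assay, run on CHO-ICAM-1 cells and, separately, on RAW 264.7 cells. IC50 in µg/mL, mean ± SEM of three determinations.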

[17] = tested on: KB; assay: Cytotoxicity against human KB cells after 48 hrs by neutral red staining; format: functional, cell-based
In short: (§3)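 Human tumour lines: SK-MEL (malignant melanoma), KB (epidermal carcinoma), BT-549 (ductal carcinoma) and SK-OV-3 (ovary carcinoma). Compounds tested up to a maximum of 10 µg/mL, with doxorubicin as reference. IC50 given in µg/mL as mean ± SEM of three determinations.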

[18] = tested on: BT-549; assay: Cytotoxicity against human BT549 cells after 48 hrs by neutral red staining; format: functional, cell-based; details: BT-549, 48 h; in short: as §3
[19] = Specific index, ratio of IC50 for human HL60 cells to MIC for LFA1/ICAM1; format: functional, HL-60
In short: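 Index calculated as XTT-assay IC50 (µg/mL) divided by the MIC from the LFA-1/ICAM-1-mediated aggregation primary screen (µg/mL). XTT IC50 values are given as mean ± SEM of three determinations.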

[20] = tested on: CHO; assay: Cytotoxicity against CHO cells transfected with ICAM1 by MTT assay; format: cell-based; details: Cricetulus griseus; in short: as §2
[21] = Specific index, ratio of IC50 for mouse RAW264.7 to IC50 for iNOS production in mouse RAW264.7
In short: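 Index calculated as the MTT IC50 in RAW 264.7 cells divided by the iNOS IC50 in the same cells.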

[22] = tested on: RAW264.7; assay: Inhibition of iNOS production in LPS-activated mouse RAW264.7 cells after 20 hrs; format: functional, cell-based; details: RAW264.7, 20 h
In short: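 iNOS assay in RAW 264.7 cells, with L-NMMA, APDC and dexamethasone as reference inhibitors. IC50 in µg/mL, mean ± SEM of three determinations.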

[23] = molecular target: Intercellular adhesion molecule (ICAM-1), Integrin alpha-L/beta-2 (Homo sapiens, UniProt P05107+P05362+P20701); assay: Inhibition of LFA1/ICAM1-mediated adhesion of HL60 cells to CHO-ICAM1 cells; format: cell-based, HL-60
In short: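 Secondary LFA-1/ICAM-1-mediated adhesion assay using HL-60 cells and CHO-ICAM-1 cells, with cytochalasin B as standard. IC50 in µg/mL, mean ± SEM of three determinations.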

[24] = tested on: SK-MEL; assay: Cytotoxicity against human SK-MEL cells after 48 hrs by neutral red staining; format: functional, cell-based; in short: as §3
[25] = molecular target: Intercellular adhesion molecule (ICAM-1), Integrin alpha-L/beta-2 (Homo sapiens) (UniProt P20701+P05362+P05107); assay: Inhibition of LFA1/ICAM1-mediated HL60 cell aggregation; format: cell-based; details: HL-60
In short: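 Primary screen for LFA-1/ICAM-1-mediated cell aggregation run together with an XTT cell-proliferation read-out. Aggregation potency is reported as a minimum inhibitory concentration in µg/mL.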

[26] = tested on: SK-OV-3; assay: Cytotoxicity against human SKOV3 cells after 48 hrs by neutral red staining; format: functional, cell-based; details: SK-OV-3, 48 h; in short: as §3
[27] = Specific index, ratio of IC50 for CHO cells to IC50 for LFA1/ICAM1
In short: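 Ratio of the MTT IC50 against CHO-ICAM-1 cells to the IC50 from the secondary LFA-1/ICAM-1-mediated adhesion assay, in which HL-60 cells adhere to CHO-ICAM-1 cells. IC50 values are in µg/mL, as mean ± SEM of three determinations.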

Chain of Intercellular adhesion molecule (ICAM-1), Integrin alpha-L/beta-2 (P20701 whole entry): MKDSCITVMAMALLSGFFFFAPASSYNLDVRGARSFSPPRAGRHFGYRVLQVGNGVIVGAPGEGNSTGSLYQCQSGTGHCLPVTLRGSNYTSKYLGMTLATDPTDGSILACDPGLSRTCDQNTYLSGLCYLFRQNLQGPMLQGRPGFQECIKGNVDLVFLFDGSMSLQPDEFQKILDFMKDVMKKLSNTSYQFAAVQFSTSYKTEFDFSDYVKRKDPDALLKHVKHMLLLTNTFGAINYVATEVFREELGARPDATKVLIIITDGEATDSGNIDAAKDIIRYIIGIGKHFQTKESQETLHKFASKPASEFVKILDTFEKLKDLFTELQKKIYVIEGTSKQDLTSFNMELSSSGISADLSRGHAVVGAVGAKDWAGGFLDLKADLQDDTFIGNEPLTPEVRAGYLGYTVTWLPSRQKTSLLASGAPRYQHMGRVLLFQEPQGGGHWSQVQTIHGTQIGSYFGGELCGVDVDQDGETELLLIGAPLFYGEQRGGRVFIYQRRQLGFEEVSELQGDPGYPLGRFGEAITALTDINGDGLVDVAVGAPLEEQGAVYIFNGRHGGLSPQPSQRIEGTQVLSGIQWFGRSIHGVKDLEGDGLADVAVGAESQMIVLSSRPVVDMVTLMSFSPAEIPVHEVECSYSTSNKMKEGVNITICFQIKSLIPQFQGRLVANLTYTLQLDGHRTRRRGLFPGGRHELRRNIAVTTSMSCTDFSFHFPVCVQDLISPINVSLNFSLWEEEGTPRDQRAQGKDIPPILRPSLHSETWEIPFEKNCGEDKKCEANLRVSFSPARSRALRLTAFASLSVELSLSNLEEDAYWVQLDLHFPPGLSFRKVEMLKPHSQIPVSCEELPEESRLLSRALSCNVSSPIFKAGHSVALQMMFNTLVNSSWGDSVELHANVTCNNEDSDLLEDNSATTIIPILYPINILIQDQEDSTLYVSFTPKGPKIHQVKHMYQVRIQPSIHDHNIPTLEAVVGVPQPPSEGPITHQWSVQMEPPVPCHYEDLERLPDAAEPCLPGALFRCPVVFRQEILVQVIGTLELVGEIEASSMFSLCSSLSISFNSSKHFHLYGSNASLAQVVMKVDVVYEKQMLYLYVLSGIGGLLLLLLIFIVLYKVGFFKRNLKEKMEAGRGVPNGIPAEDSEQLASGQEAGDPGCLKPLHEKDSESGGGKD
Chain of Intercellular adhesion molecule (ICAM-1), Integrin alpha-L/beta-2 (P05362 whole entry): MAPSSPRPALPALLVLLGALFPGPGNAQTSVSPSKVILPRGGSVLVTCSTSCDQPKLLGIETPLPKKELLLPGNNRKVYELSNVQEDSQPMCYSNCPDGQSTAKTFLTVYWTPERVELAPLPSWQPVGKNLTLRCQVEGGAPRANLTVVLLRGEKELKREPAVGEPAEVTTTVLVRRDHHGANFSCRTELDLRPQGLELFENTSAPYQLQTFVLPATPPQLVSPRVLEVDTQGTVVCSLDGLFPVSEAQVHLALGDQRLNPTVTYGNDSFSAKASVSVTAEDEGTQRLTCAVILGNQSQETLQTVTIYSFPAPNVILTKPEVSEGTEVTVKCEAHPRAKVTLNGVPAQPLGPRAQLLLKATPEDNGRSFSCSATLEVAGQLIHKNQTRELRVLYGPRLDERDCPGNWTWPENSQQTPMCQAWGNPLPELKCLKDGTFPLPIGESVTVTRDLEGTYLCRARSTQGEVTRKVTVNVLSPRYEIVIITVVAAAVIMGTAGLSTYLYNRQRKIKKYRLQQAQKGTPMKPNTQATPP
Chain of Intercellular adhesion molecule (ICAM-1), Integrin alpha-L/beta-2 (P05107 whole entry): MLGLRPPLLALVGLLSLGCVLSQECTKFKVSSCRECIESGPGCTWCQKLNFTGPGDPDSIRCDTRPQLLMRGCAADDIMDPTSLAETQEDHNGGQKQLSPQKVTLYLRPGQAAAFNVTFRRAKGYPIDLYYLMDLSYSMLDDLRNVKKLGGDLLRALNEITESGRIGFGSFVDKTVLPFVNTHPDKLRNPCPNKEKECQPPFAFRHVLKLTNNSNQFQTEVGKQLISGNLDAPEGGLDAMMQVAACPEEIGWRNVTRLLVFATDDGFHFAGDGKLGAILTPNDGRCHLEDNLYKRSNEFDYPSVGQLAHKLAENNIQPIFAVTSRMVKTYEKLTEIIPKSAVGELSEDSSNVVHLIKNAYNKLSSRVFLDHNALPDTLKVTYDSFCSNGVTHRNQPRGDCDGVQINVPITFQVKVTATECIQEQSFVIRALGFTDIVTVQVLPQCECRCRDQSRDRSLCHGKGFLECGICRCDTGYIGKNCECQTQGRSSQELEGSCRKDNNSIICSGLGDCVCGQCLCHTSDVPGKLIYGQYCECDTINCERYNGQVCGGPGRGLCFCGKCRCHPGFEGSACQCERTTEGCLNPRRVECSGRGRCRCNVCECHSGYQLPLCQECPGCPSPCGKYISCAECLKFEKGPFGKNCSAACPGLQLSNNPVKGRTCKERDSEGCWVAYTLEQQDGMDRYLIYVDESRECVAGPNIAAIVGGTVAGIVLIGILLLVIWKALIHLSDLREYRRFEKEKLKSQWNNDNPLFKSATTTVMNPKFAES

SMILES | Activity [1] | Activity [3] | Activity [4] | Activity [5] | Activity [6] | IC50 [7] | IC90 [7] | IC50 [8] | inhibition at 2 µM [9] | IC50 [10] | IC50 [11] | Activity [12] | selectivity ratio [13] | selectivity ratio [14] | IC50 [15] | IC50 [16] | Ratio [19] | IC50 [20] | Ratio [21] | IC50 [22] | further results
CC[C@@H](C)C(=O)O[C@H]1C(=O)O[C@@H]2C[C@H]3C(C)=C[C@H](OC(C)=O)[C@@H](OC(C)=O)[C@]3(C)[C@H]3[C@@H](O)[C@@H](OC(C)=O)[C@]4(C)OC[C@]32[C@@H]14 | inactive | 1.02 | 100% | 0.87 | 1.03 | > 50 µg/mL | > 50 µg/mL | > 4760 ng/mL | 0% | 10 µg/mL (≈ 16.5 µM) | > 4.76 µg/mL | 1.14 | – | – | – | – | – | – | – | – | Activity [2]: inactive
C[C@@H]1CC[C@H]2[C@@H](C)C(=O)O[C@@H]3O[C@@]4(C)CC[C@@H]1[C@]32OO4 [ARTEMISININ] | – | – | – | – | – | 36 µg/mL (≈ 128 µM) | > 50 µg/mL | 8.5 ng/mL (≈ 0.0301 µM) | – | > 10 µg/mL | – | – | > 1180 | > 699 | – | – | – | – | – | – | –
CC[C@@H](C)C(=O)O[C@H]1C(=O)O[C@@H]2C[C@H]3C(C)=CC(=O)[C@@H](O)[C@]3(C)[C@H]3[C@@H](OC(C)=O)[C@H](OC(C)=O)[C@]4(C)OC[C@]32[C@@H]14 | inactive | 0.42 | 100% | 1.34 | 0.52 | > 50 µg/mL | > 50 µg/mL | 1700 ng/mL (≈ 3.02 µM) | 0% | > 23.8 µg/mL | 3.2 µg/mL (≈ 5.69 µM) | 0.87 | > 14 | > 7.4 | 40 µg/mL (≈ 71.1 µM) | 24 µg/mL (≈ 42.7 µM) | 1.9 | 39 µg/mL (≈ 69.3 µM) | 1 | 23 µg/mL (≈ 40.9 µM) | Activity [2]: inactive; IC50 [17]: > 10 µg/mL; IC50 [18]: > 10 µg/mL; IC50 [23]: > 44.4 µM; IC50 [24]: > 10 µg/mL; MIC [25]: 20.8 µg/mL (≈ 37 µM); IC50 [26]: > 10 µg/mL
N.S=C(S)N1CCCC1 [PYRROLIDINE DITHIOCARBAMIC ACID, AMMONIUM SALT] | – | – | – | – | – | – | – | – | – | – | – | – | – | – | – | < 0.4 µg/mL | – | – | <0.02 | 21 µg/mL | –
N=C(N)c1ccc(OCCCCCOc2ccc(C(=N)N)cc2)cc1 [PENTAMIDINE] | – | – | – | – | – | 1.6 µg/mL (≈ 4.7 µM) | 3.5 µg/mL (≈ 10.3 µM) | – | – | – | – | – | – | – | – | – | – | – | – | – | –
C[C@@H]1[C@H](O)[C@@H](C)/C=C/C=C/C=C/C=C/C=C/C=C/C=C/[C@H](O[C@@H]2O[C@H](C)[C@@H](O)[C@H](N)[C@@H]2O)C[C@@H]2O[C@](O)(C[C@@H](O)C[C@@H](O)[C@H](O)CC[C@@H](O)C[C@@H](O)CC(=O)O[C@H]1C)C[C@H](O)[C@H]2C(=O)O [AMPHOTERICIN B] | – | – | – | – | – | 1.1 µg/mL (≈ 1.19 µM) | 2.1 µg/mL (≈ 2.27 µM) | – | – | – | – | – | – | – | – | – | – | – | – | – | –
CCN(CC)CCCC(C)Nc1ccnc2cc(Cl)ccc12 (configuration not stated) [CHLOROQUINE] | – | – | – | – | – | – | – | – | – | > 10 µg/mL | – | – | – | – | – | – | – | – | – | – | –
C=C1[C@@H](C)[C@H]2[C@H](Cc3ccccc3)NC(=O)[C@]23OC(=O)/C=C/[C@H](O)CCC[C@@H](C)C/C=C/[C@H]3[C@@H]1O [CYTOCHALASIN B] | – | – | – | – | – | – | – | – | – | – | – | – | – | – | 40 µg/mL (≈ 83.4 µM) | 6.5 µg/mL (≈ 13.6 µM) | 17.2 | 0.26 µg/mL (≈ 0.542 µM) | 1.1 | 5.6 µg/mL (≈ 11.7 µM) | Ratio [27]: 0.04; IC50 [23]: 14.8 µM; MIC [25]: 2.3 µg/mL (≈ 4.8 µM)
CC[C@@H](C)C(=O)O[C@H]1C(=O)O[C@@H]2C[C@H]3C(C)=C[C@H](O)[C@@H](O)[C@]3(C)[C@H]3[C@@H](O)[C@@H](O)[C@]4(C)OC[C@]32[C@@H]14 | Active | 0.05 | 3.5% | 0.35 | 0.09 | 25 µg/mL (≈ 52 µM) | > 50 µg/mL | 8.53 ng/mL (≈ 0.0178 µM) | 96.5% | 10 µg/mL (≈ 20.8 µM) | 0.00327 µg/mL (≈ 0.0068 µM) | 0.57 | 1180 | 3060 | 0.7 µg/mL (≈ 1.46 µM) | 4.2 µg/mL (≈ 8.74 µM) | 2.7 | 2.5 µg/mL (≈ 5.2 µM) | 0.6 | 6.5 µg/mL (≈ 13.5 µM) | IC50 [17]: 1.9 µg/mL (≈ 3.95 µM); IC50 [18]: 1.7 µg/mL (≈ 3.54 µM); IC50 [23]: > 52 µM; IC50 [24]: 1.9 µg/mL (≈ 3.95 µM); MIC [25]: 0.26 µg/mL (≈ 0.541 µM); IC50 [26]: 0.8 µg/mL (≈ 1.66 µM)
C[C@@H]1C[C@H]2[C@@H]3CCC4=CC(=O)C=C[C@]4(C)[C@@]3(F)[C@@H](O)C[C@]2(C)[C@@]1(O)C(=O)CO [DEXAMETHASONE] | – | – | – | – | – | – | – | – | – | – | – | – | – | – | – | > 25 µg/mL | – | – | 0.69 | 36 µg/mL (≈ 91.7 µM) | –
